Experiments:
[1] = Growth inhibition of human WM266.4 cells expressing BRAF V600E mutant after 5 days by SRB assay; assay type: functional; conditions: WM 266-4, 120 h
In short: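 WM266.4 human melanoma cells, which are driven by mutant BRAF, were assayed for proliferation by sulforhodamine B (SRB) staining; the value is a GI50.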

[2] = molecular target: Proto-oncogene tyrosine-protein kinase Src (Homo sapiens) (UniProt P12931); experiment: Inhibition of Src at 1 uM relative to control
[3] = molecular target: Calcium/calmodulin-dependent protein kinase kinase 2 (Homo sapiens) (UniProt Q96RR4); experiment: Inhibition of CAMKKb at 1 uM relative to control
Sequence of Calcium/calmodulin-dependent protein kinase kinase 2 (Homo sapiens) (Q96RR4 2-588 limits assumed): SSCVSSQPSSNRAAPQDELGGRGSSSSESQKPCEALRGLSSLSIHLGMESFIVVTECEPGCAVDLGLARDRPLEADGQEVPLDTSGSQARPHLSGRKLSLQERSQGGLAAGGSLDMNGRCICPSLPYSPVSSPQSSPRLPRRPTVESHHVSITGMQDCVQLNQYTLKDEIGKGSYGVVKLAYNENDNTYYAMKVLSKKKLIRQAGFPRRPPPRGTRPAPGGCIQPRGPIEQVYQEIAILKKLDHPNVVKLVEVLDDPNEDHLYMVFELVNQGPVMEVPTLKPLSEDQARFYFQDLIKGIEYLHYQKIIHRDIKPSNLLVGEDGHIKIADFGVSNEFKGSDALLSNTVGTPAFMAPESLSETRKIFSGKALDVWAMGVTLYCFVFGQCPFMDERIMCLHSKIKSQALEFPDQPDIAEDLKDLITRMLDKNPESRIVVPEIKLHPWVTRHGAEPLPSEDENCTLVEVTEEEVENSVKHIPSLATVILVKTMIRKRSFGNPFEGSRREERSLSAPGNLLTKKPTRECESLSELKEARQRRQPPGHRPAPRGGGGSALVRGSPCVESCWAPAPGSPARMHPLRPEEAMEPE

[4] = molecular target: MAP kinase-activated protein kinase 2 (Homo sapiens) (UniProt P49137); experiment: Inhibition of MAPKAP-K2 at 1 uM relative to control
Sequence of MAP kinase-activated protein kinase 2 (Homo sapiens) (P49137 whole entry, looked up): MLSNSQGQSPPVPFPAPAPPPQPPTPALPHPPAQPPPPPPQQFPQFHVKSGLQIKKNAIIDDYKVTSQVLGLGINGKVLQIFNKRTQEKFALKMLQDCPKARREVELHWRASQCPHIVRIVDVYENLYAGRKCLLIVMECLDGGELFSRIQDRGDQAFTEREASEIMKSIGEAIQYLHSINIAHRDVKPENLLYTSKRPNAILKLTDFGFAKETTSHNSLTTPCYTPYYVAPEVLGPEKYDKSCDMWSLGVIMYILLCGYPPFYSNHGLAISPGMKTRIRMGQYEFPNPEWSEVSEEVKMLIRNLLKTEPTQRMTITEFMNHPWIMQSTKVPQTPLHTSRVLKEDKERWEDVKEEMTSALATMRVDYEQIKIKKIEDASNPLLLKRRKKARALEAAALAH

[5] = molecular target: MAP kinase-interacting serine/threonine-protein kinase 1 (Homo sapiens) (UniProt Q9BUB5); experiment: Inhibition of MNK1 at 1 uM relative to control
Sequence of MAP kinase-interacting serine/threonine-protein kinase 1 (Homo sapiens) (Q9BUB5 whole entry, looked up): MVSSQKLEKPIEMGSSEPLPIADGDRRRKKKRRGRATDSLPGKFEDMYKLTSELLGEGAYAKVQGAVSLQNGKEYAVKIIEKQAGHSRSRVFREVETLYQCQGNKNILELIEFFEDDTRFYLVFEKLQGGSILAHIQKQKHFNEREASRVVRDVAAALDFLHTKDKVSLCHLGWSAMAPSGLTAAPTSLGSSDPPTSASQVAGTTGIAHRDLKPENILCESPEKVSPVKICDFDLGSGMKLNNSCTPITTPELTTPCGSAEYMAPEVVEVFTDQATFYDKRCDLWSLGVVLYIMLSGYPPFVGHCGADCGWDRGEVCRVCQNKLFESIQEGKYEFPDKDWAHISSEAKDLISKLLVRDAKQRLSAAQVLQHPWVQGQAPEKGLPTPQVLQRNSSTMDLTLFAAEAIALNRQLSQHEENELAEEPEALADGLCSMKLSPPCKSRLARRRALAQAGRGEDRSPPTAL

[6] = Inhibition of PKA at 1 uM relative to control
[7] = molecular target: Serine/threonine-protein kinase pim-2 (Homo sapiens) (UniProt Q9P1W9); experiment: Inhibition of PIM2 at 1 uM relative to control
Sequence of Serine/threonine-protein kinase pim-2 (Homo sapiens) (Q9P1W9 whole entry, looked up): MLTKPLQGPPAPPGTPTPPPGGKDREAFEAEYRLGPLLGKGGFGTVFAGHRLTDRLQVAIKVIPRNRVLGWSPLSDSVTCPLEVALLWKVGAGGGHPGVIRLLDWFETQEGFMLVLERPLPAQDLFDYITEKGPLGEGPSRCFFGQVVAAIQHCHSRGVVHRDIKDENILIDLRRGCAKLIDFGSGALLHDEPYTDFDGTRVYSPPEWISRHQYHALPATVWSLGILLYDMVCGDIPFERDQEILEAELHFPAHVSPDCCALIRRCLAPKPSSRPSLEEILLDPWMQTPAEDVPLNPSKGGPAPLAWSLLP

[8] = Inhibition of CK2 at 1 uM relative to control
[9] = molecular target: Dual specificity tyrosine-phosphorylation-regulated kinase 1A (Homo sapiens) (UniProt Q13627); experiment: Inhibition of DYRK1A at 1 uM relative to control
[10] = molecular target: T1, Dual specificity tyrosine-phosphorylation-regulated kinase 2 (Homo sapiens) (UniProt Q92630); experiment: Inhibition of DYRK2 at 1 uM relative to control
T1 sequence (whole entry): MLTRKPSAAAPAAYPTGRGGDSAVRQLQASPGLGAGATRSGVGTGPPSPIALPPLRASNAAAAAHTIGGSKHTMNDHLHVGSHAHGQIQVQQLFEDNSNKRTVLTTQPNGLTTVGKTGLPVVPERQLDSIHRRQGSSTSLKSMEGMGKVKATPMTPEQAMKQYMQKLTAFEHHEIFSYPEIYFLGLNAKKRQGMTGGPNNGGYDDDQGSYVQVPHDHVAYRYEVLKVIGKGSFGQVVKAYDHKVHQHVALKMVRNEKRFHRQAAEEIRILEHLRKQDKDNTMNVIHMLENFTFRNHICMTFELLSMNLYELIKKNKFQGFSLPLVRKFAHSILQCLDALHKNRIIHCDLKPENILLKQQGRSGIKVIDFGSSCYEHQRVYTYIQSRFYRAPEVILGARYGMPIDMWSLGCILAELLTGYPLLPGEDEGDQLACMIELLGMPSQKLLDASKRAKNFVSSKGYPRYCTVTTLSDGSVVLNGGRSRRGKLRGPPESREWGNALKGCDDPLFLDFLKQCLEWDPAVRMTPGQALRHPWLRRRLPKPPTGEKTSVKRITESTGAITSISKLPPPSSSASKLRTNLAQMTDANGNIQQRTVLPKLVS

[11] = molecular target: Serine/threonine-protein kinase PAK 4 (Homo sapiens) (UniProt O96013); experiment: Inhibition of PAK4 at 1 uM relative to control
Sequence of Serine/threonine-protein kinase PAK 4 (Homo sapiens) (O96013 whole entry, looked up): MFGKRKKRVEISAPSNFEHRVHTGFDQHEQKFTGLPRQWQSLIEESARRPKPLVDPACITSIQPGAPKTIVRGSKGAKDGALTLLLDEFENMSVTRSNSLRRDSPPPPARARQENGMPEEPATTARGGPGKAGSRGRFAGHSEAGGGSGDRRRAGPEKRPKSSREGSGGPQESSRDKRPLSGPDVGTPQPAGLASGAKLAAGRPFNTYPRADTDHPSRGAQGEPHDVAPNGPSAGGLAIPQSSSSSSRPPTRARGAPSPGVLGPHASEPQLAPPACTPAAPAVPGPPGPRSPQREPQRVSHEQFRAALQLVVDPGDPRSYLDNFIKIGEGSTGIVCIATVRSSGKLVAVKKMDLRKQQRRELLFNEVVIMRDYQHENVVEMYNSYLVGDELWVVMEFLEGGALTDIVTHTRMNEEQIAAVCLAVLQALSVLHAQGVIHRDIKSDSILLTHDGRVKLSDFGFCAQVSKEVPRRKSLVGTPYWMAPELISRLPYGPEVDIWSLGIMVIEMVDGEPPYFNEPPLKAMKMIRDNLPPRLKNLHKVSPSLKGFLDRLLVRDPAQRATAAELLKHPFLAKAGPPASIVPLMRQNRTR

[12] = molecular target: Serine/threonine-protein kinase PAK 5 (Homo sapiens) (UniProt Q9P286); experiment: Inhibition of PAK5 at 1 uM relative to control
Sequence of Serine/threonine-protein kinase PAK 5 (Homo sapiens) (Q9P286 whole entry, looked up): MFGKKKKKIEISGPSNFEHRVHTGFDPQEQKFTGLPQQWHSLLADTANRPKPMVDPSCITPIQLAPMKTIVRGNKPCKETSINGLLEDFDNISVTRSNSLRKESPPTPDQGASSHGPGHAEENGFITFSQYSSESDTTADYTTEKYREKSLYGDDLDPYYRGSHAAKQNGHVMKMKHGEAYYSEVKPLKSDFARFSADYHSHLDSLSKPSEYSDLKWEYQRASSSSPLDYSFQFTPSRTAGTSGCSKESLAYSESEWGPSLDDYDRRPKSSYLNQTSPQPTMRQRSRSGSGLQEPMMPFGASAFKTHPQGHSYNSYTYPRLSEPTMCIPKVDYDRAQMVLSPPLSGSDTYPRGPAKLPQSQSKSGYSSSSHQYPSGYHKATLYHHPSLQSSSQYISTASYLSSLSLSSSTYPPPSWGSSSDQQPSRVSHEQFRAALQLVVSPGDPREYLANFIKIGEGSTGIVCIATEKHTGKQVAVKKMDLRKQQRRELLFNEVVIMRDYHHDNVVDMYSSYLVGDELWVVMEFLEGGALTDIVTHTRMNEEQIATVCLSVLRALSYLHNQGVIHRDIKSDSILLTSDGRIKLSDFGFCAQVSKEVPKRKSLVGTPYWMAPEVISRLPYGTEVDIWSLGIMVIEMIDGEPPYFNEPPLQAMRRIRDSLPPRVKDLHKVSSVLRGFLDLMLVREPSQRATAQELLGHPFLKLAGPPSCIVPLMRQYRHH

[13] = molecular target: T2, Serine/threonine-protein kinase 3 (Homo sapiens) (UniProt Q13188); experiment: Inhibition of MST2 at 1 uM relative to control
T2 sequence (whole entry): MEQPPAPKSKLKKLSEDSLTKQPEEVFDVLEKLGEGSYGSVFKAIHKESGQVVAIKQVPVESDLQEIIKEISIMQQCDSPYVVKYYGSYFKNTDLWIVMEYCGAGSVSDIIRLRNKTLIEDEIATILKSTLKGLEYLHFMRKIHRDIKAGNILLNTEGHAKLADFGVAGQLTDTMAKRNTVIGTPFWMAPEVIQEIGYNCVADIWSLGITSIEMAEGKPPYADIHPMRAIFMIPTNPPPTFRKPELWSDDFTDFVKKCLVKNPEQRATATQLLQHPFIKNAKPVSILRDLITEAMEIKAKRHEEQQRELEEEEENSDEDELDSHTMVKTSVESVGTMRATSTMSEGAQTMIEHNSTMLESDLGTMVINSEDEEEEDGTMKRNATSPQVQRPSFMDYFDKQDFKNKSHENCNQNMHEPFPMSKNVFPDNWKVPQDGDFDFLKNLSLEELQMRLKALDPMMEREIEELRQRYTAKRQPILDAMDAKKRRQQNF

[14] = molecular target: MAP/microtubule affinity-regulating kinase 3 (Homo sapiens) (UniProt P27448); experiment: Inhibition of MARK3 at 1 uM relative to control
Sequence of MAP/microtubule affinity-regulating kinase 3 (Homo sapiens) (P27448 whole entry, looked up): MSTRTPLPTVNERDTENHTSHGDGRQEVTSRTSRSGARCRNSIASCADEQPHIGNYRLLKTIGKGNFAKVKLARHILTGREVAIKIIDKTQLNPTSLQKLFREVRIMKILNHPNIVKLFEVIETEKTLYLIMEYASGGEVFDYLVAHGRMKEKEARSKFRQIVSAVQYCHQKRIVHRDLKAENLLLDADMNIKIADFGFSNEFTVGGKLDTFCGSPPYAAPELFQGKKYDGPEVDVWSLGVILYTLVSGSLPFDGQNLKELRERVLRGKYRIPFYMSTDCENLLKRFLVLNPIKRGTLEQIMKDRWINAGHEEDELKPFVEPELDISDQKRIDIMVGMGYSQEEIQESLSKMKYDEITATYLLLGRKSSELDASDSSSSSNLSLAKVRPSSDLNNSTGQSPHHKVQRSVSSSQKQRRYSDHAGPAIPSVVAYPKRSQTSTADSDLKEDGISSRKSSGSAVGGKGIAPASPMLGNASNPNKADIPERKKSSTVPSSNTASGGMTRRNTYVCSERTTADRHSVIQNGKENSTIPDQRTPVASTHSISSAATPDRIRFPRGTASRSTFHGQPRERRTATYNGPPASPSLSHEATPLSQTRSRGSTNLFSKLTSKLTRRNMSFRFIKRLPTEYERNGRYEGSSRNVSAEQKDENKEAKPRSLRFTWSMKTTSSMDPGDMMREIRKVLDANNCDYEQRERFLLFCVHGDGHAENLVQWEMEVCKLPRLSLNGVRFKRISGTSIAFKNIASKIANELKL

[15] = molecular target: MAP kinase-interacting serine/threonine-protein kinase 2 (Homo sapiens) (UniProt Q9HBH9); experiment: Inhibition of MNK2 at 1 uM relative to control
Sequence of MAP kinase-interacting serine/threonine-protein kinase 2 (Homo sapiens) (Q9HBH9 whole entry, looked up): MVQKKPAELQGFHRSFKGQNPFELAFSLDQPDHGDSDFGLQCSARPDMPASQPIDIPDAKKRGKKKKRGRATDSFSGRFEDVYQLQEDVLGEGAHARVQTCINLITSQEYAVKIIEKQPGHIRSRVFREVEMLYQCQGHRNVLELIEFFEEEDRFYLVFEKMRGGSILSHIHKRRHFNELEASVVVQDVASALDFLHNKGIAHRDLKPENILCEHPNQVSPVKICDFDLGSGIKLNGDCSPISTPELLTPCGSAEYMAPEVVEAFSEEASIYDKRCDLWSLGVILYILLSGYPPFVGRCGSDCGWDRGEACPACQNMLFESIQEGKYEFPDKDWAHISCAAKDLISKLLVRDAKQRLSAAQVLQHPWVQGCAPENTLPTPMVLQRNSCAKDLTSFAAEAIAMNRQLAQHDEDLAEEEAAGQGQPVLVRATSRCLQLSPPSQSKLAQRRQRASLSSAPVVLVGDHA

[16] = molecular target: T3, Eukaryotic elongation factor 2 kinase (Homo sapiens) (UniProt O00418); experiment: Inhibition of EFK2 at 1 uM relative to control
T3 sequence (whole entry): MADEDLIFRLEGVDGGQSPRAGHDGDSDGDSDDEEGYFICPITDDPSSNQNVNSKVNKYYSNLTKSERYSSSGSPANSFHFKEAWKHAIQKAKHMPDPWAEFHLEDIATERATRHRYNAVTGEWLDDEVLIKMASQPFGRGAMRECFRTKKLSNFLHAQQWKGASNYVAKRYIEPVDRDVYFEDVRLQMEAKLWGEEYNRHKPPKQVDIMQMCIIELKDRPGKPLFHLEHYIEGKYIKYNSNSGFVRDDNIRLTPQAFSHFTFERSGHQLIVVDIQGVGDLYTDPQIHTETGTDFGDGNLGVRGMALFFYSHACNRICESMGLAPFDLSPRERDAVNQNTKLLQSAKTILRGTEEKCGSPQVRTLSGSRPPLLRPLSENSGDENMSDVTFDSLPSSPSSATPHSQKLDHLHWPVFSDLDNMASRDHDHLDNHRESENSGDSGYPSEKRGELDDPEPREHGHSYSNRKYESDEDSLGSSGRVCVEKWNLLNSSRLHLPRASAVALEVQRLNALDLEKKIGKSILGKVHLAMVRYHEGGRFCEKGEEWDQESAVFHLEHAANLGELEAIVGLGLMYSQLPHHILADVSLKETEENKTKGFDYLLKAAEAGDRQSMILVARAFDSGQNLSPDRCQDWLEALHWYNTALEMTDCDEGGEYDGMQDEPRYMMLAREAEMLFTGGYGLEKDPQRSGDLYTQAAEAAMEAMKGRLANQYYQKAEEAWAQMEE

Sequence of Proto-oncogene tyrosine-protein kinase Src (Homo sapiens) (P12931 2-536 limits assumed): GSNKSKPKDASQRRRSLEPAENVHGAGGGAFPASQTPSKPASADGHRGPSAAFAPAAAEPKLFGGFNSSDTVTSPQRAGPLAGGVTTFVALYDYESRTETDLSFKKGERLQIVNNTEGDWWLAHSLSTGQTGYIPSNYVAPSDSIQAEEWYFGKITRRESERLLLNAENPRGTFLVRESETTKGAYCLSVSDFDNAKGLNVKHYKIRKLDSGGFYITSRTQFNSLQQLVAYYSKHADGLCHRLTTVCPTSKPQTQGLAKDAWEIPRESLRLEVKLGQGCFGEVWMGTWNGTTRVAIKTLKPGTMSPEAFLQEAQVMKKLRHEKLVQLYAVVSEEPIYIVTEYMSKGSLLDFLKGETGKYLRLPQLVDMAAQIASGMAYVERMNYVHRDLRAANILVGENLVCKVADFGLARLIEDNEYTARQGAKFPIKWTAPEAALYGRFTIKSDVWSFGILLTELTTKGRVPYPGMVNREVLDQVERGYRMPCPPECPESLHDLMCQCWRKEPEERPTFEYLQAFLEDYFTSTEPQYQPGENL

| Structure (SMILES) | GI50 [1] [nM] | residual activity [2] [%] | residual activity [3] [%] | residual activity [4] [%] | residual activity [5] [%] | residual activity [6] [%] | residual activity [7] [%] | residual activity [8] [%] | residual activity [9] [%] | residual activity [10] [%] | residual activity [11] [%] | residual activity [12] [%] | residual activity [13] [%] | residual activity [14] [%] | residual activity [15] [%] | residual activity [16] [%] |
| --- | --- | --- | --- | --- | --- | --- | --- | --- | --- | --- | --- | --- | --- | --- | --- | --- |
| O=C(Nc1cc(C(F)(F)F)ccc1F)Nc1ccc(Oc2ccnc3[nH]c(=O)[nH]c23)c2ccccc12 | 290 | < 25 | 100 | 100 | 100 | 75 | 100 | 100 | 100 | 100 | 75 | 100 | 100 | 75 | 100 | 75 |
| CC(C)(C)c1cccc(NC(=O)Nc2ccc(Oc3ccnc4[nH]c(=O)[nH]c34)c3ccccc23)c1 | 3900 | < 25 | 75 | 75 | 75 | 75 | 100 | 100 | 100 | 100 | 75 | 75 | 75 | 100 | 100 | 100 |
| CSc1cc(Oc2ccnc3[nH]c(=O)[nH]c23)ccc1NC(=O)Nc1cccc(C(F)(F)F)c1 | 1060 | < 25 | 50 | 100 | 100 | 100 | 100 | 100 | 100 | 100 | 75 | 75 | 75 | 75 | 100 | 100 |

Source: ChEMBL document CHEMBL1136991, “Novel potent BRAF inhibitors: toward 1 nM compounds through optimization of the central phenyl ring” (J Med Chem, 2009)
